Reference: ChEMBL document CHEMBL2040753, “Development of potent and selective inhibitors of aldo-keto reductase 1C3 (type 5 17β-hydroxysteroid dehydrogenase) based on N-phenyl-aminobenzoates and their structure-activity relationships” (J Med Chem, 2012)
pIC50: −log10 of the molar value.

Columns and labels:
[1] = biological target: T1, Aldo-keto reductase family 1 member C3 (Homo sapiens, UniProt P42330); assay: Inhibition of recombinant AKR1C3 assessed as NADP+ dependent oxidation of S-tetralol by fluorescence assay
T1 sequence (P42330 whole entry): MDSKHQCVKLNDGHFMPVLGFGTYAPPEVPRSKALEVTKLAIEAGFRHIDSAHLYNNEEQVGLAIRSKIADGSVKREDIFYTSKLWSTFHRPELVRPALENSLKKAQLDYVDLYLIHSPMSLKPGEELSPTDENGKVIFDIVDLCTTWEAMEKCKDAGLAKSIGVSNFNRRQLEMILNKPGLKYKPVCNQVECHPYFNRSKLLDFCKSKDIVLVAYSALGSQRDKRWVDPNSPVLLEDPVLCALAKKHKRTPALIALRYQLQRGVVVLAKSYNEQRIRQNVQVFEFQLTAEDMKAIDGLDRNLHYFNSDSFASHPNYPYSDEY

[2] = biological target: T2, Aldo-keto reductase family 1 member C2 (Homo sapiens, UniProt P52895); assay: Inhibition of recombinant AKR1C2 assessed as NADP+ dependent oxidation of S-tetralol by fluorescence assay
T2 sequence (P52895 whole entry): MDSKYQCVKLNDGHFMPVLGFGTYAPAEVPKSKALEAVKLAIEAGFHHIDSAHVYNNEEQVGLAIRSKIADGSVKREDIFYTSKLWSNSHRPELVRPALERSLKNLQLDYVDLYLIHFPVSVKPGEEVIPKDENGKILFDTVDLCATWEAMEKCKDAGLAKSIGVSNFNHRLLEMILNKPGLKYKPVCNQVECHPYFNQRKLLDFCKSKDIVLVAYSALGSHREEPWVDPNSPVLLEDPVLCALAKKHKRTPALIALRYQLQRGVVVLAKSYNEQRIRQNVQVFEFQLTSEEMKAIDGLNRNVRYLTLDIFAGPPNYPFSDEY
In short: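 Homogeneous recombinant enzyme; continuous oxidation of S-tetralol (at each isoform's KM) with 200 μM NADP+ in 100 mM phosphate pH 7.0, 4% DMSO, 37 °C. Initial velocities compared with solvent control; quadruplicate points over a range of inhibitor concentrations; IC50 from curve fit.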

SMILES	pIC50 [1]	pIC50 [2]
CC(=O)c1ccc(Nc2cccc(C)c2)c(C(=O)O)c1	5.71	5.55
COc1ccc(Nc2ccc(C(C)=O)cc2C(=O)O)c([N+](=O)[O-])c1	6.59	5.41
O=C(O)c1ccc(Nc2ccc(Br)cc2)cc1	5.93	< 4.52
COc1cccc(Nc2cccc(C(=O)O)c2)c1	5.92	4.82
Cc1cccc(Nc2ccccc2C(=O)O)c1	6.62	6.42
Cc1cccc(Nc2ccc(C(=O)O)cc2)c1	5.78	4.67
O=C(O)c1cccc(Nc2cc(C(=O)O)cc(C(=O)O)c2)c1	< 4.52	< 4.00
COc1ccc(C(=O)O)c(Nc2ccc(Br)cc2)c1	6.82	6.27
COc1ccc(C(=O)O)c(Nc2ccc(C(C)=O)cc2)c1	6.30	6.57
O=C(O)c1ccc(Nc2ccccc2C(=O)O)cc1	5.56	5.49
CC(=O)c1cccc(Nc2cccc(C(=O)O)c2)c1	6.25	4.44
O=C(O)c1cccc(Nc2cccc(C(=O)O)c2)c1	5.45	< 4.00
Cc1cc(C)cc(Nc2ccc(C(=O)O)cc2)c1	6.06	4.31
COc1ccccc1Nc1ccc(C(=O)O)cc1	5.47	4.53
O=C(O)c1ccccc1Nc1ccc(Cl)cc1	7.15	6.39
CC(=O)c1ccc(Nc2cccc(Cl)c2)c(C(=O)O)c1	5.94	5.59
O=C(O)c1cccc(Nc2cc(C(F)(F)F)cc(C(F)(F)F)c2)c1	6.60	4.72
Cc1cc(C)cc(Nc2cccc(C(=O)O)c2)c1	5.97	4.35
O=C(O)c1cccc(Nc2cccc(Cl)c2)c1	6.34	5.14
Cc1cccc(C)c1Nc1cccc(C(=O)O)c1	5.54	4.99

SMILES	pIC50 [1]	pIC50 [2]
O=C(O)c1cccc(Nc2ccc([N+](=O)[O-])cc2OC(F)(F)F)c1	7.40	5.75
O=C(O)c1cccc(Nc2ccccc2C(F)(F)F)c1	6.25	4.82
Cc1cc(C)cc(Nc2ccccc2C(=O)O)c1	5.96	5.63
O=C(O)c1cccc(Nc2cccc(C(F)(F)F)c2)c1	6.49	4.80
O=C(O)c1ccc(Nc2ccc([N+](=O)[O-])cc2)cc1	5.88	4.95
O=C(O)c1ccc(Nc2ccc(C(=O)O)cc2)cc1	5.63	5.20
O=C(O)c1ccccc1Nc1cccc([N+](=O)[O-])c1	7.40	6.29
Cc1ccc(Nc2ccc(C(=O)O)cc2)cc1	5.72	4.32
COc1ccccc1Nc1ccccc1C(=O)O	5.65	5.89
CC(=O)c1ccc(Nc2ccccc2)c(C(=O)O)c1	5.60	5.42
O=C(O)c1ccc(Nc2ccc(Cl)cc2)cc1	5.98	4.70
CC(=O)c1ccc(Nc2ccccc2C(C)=O)c(C(=O)O)c1	5.35	4.90
COc1ccc(Nc2ccc(C(=O)O)cc2)cc1	5.66	4.64
COc1ccccc1Nc1ccc(C(C)=O)cc1C(=O)O	5.51	5.05
CC(=O)c1cccc(Nc2ccc(C(C)=O)cc2C(=O)O)c1	6.19	5.73
COc1cccc(Nc2ccc(C(=O)O)cc2)c1	5.58	4.07
CC(=O)c1ccc(Nc2cc(C(F)(F)F)cc(C(F)(F)F)c2)c(C(=O)O)c1	5.75	4.80
CC(=O)c1ccc(Nc2ccc(C(=O)O)cc2)cc1	5.60	4.61
CC(=O)c1cccc(Nc2ccccc2C(=O)O)c1	6.85	5.81
CC(C)(C)c1ccc(Nc2ccc(C(=O)O)cc2)cc1	6.03	4.99

SMILES	pIC50 [1]	pIC50 [2]
COc1ccc(C(=O)O)c(Nc2cc(C)cc(C)c2)c1	5.76	5.49
O=C(O)c1ccc(Nc2cccc([N+](=O)[O-])c2)cc1	5.38	< 4.00
COc1ccc(Nc2ccccc2C(=O)O)c([N+](=O)[O-])c1	7.52	6.04
CC(C)(C)c1ccc(Nc2ccccc2C(=O)O)cc1	7.40	5.97
CC(=O)c1ccc(Nc2cc(C)cc(C)c2)c(C(=O)O)c1	5.74	4.97
COc1ccc(C(=O)O)c(Nc2ccccc2)c1	5.78	5.83
COc1ccc(C(=O)O)c(Nc2cccc(C(F)(F)F)c2)c1	7.22	6.66
O=C(O)c1ccccc1Nc1cccc(Cl)c1	6.82	6.82
COc1ccc(C(=O)O)c(Nc2ccc(Cl)cc2)c1	6.66	6.54
O=C(O)c1cccc(Nc2cccc([N+](=O)[O-])c2)c1	6.54	4.71
O=C(O)c1cccc(Nc2ccccc2[N+](=O)[O-])c1	6.82	5.32
O=C(O)c1ccc(Nc2cccc(C(=O)O)c2)cc1	5.79	4.70
Cc1ccc(Nc2ccccc2C(=O)O)cc1	6.44	5.84
O=C(O)c1ccc(Nc2cccc(C(F)(F)F)c2)cc1	6.30	4.95
CC(=O)c1ccc(Nc2ccccc2[N+](=O)[O-])c(C(=O)O)c1	5.95	5.40
O=C(O)c1ccccc1Nc1ccc([N+](=O)[O-])cc1	6.80	6.55
COc1ccc(Nc2ccccc2C(=O)O)cc1	7.05	6.15
COc1ccc(C(=O)O)c(Nc2ccc([N+](=O)[O-])cc2)c1	6.30	6.72
O=C(O)c1cccc(Nc2ccccc2C(=O)O)c1	6.01	5.38
COc1ccccc1Nc1cccc(C(=O)O)c1	5.78	4.58

Continued, values first:

pIC50 [1]	pIC50 [2]	SMILES
6.89	6.40	CC(=O)c1ccc(Nc2ccccc2C(=O)O)cc1
6.21	6.04	COc1ccc(Nc2ccc(C(C)=O)cc2C(=O)O)cc1
5.87	5.68	CC(=O)c1ccc(Nc2ccccc2C(F)(F)F)c(C(=O)O)c1
6.24	5.95	COc1cccc(Nc2ccccc2C(=O)O)c1
6.16	6.01	COc1ccc(C(=O)O)c(Nc2ccc(C(=O)O)cc2)c1
5.84	5.08	COc1ccc(C(=O)O)c(Nc2cccc(C(=O)O)c2)c1
6.55	5.15	CC(=O)c1ccc(Nc2ccc(C(C)(C)C)cc2)c(C(=O)O)c1
5.60	4.16	COc1cc(Nc2ccc(C(=O)O)cc2)cc(OC)c1
5.81	4.72	CC(=O)c1ccc(Nc2ccc(C(=O)O)cc2)c(C(=O)O)c1
5.76	5.62	COc1ccc(C(=O)O)c(Nc2ccccc2OC)c1
6.10	5.95	COc1ccc(C(=O)O)c(Nc2ccc(C)cc2)c1
6.60	6.31	CC(=O)c1ccc(Nc2ccc(Br)cc2)c(C(=O)O)c1
5.65	5.17	COc1cc(Nc2cc(OC)ccc2C(=O)O)cc(OC)c1
7.10	6.72	COc1ccc(C(=O)O)c(Nc2cccc([N+](=O)[O-])c2)c1
6.21	4.50	CC(=O)c1ccc(Nc2cc(C(=O)O)cc(C(=O)O)c2)c(C(=O)O)c1
6.05	4.57	COc1cc(Nc2ccc(C(C)=O)cc2C(=O)O)cc(OC)c1
6.02	4.49	CC(=O)c1ccccc1Nc1cccc(C(=O)O)c1
6.19	6.06	COc1ccc(C(=O)O)c(Nc2cccc(C)c2)c1
6.33	4.73	CC(=O)c1ccc(Nc2ccc(C(C)=O)cc2C(=O)O)cc1
5.65	5.45	COc1cccc(Nc2ccc(C(C)=O)cc2C(=O)O)c1
5.78	5.08	CC(=O)c1ccc(Nc2ccc(C)cc2)c(C(=O)O)c1
6.01	5.50	CC(=O)c1ccc(Nc2cccc([N+](=O)[O-])c2)c(C(=O)O)c1
6.60	6.04	COc1ccc(Nc2cc(OC)ccc2C(=O)O)cc1
7.10	6.15	COc1ccc(C(=O)O)c(Nc2ccc(C(C)(C)C)cc2)c1
5.69	4.23	COc1ccc(Nc2ccc(C(=O)O)cc2)c([N+](=O)[O-])c1
6.80	6.55	COc1ccc(C(=O)O)c(Nc2cccc(Cl)c2)c1
6.24	5.83	COc1cccc(Nc2cc(OC)ccc2C(=O)O)c1
5.93	5.88	CC(=O)c1ccc(Nc2ccc([N+](=O)[O-])cc2)c(C(=O)O)c1
